Tests used:
[1] = tested on: P. falciparum WT (3D7) parasite line; experiment: Parasite drug susceptibility assay; assay type: cell-based, Plasmodium falciparum; conditions: Plasmodium falciparum, 3D7, 72 h
How it was run: (§1)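 Asynchronous asexual blood-stage parasites were seeded at 0.3% parasitemia and 1% hematocrit into 2-fold, 10-point test compound dilutions. Incubation was 72 h at 37°C under 5% O2/5% CO2/90% N2. Final parasitemia was read by flow cytometry. IC50 came from nonlinear regression, 4 independent assays in duplicate, with two-tailed Mann-Whitney U tests.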

[2] = tested on: P. falciparum Dd2^Dd2 parasite line; experiment: Parasite drug susceptibility assay; assay type: cell-based, Plasmodium falciparum; conditions: Plasmodium falciparum, DD2, 72 h
How it was run: as §1

[3] = tested on: P. falciparum 7G8^7G8 parasite line; experiment: [3H]-drug accumulation assay in cultured parasites; assay type: cell-based, Plasmodium falciparum; conditions: 60 min, trophozoites
How it was run: (§2)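 Sorbitol-synchronized early trophozoites (24–26 h) were magnet-purified and resuspended in bicarbonate-free RPMI 1640 (25 mM HEPES, 10 mM glucose, 0.2 mM hypoxanthine, pH 7.4), counted by hemocytometer. They were mixed with an equal volume of radiolabelled drug (10 nM [3H]-CQ before mixing) for 1 h at 37°C, spun through dibutyl phthalate, then scintillation counted. CAR was internal/external drug, corrected for uninfected erythrocytes, per 10^6 cells at 75 fl; 4–6 assays in duplicate.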

PfCRT Dd2 = molecular target: T1, PfCRT Dd2 (Plasmodium falciparum, UniProt Q9N623, A220S/I356T/K76T/M74I/N326S/N75E/Q271E/R371I); experiment: Transport; assay type: biochemical; conditions: for transport activity (in words): proteoliposomes
T1 sequence (Q9N623 1-424 M74I/N75E/K76T/A220S/Q271E/N326S/I356T/R371I): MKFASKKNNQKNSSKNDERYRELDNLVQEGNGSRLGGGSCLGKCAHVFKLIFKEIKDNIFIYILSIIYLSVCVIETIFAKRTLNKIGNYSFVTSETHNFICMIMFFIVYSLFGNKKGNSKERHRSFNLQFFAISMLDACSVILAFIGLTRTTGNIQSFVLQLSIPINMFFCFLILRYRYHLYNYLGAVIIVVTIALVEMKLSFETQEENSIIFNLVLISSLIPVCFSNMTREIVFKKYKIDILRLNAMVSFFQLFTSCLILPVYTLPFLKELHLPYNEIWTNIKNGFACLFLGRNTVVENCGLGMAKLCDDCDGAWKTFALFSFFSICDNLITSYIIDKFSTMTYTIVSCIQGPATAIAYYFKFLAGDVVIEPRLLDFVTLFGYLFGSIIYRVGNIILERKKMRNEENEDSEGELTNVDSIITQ

[4] = tested on: P. falciparum WT (3D7) parasite line; experiment: [3H]-drug accumulation assay in cultured parasites; assay type: cell-based, Plasmodium falciparum; conditions: 60 min, trophozoites
How it was run: as §2

[5] = tested on: P. falciparum 7G8^7G8 parasite line; experiment: Piperaquine survival assay; assay type: cell-based, Plasmodium falciparum; conditions: vs no-drug control
[6] = tested on: P. falciparum 7G8^7G8+F145I parasite line; experiment: Piperaquine survival assay; assay type: cell-based, Plasmodium falciparum; conditions: vs no-drug control
[7] = tested on: P. falciparum Dd2^Dd2 parasite line; experiment: Piperaquine survival assay; assay type: cell-based, Plasmodium falciparum; conditions: vs no-drug control
[8] = tested on: P. falciparum 7G8^7G8+C350R parasite line; experiment: Piperaquine survival assay; assay type: cell-based, Plasmodium falciparum; conditions: vs no-drug control
[9] = tested on: P. falciparum WT (3D7) parasite line; experiment: Piperaquine survival assay; assay type: cell-based, Plasmodium falciparum; conditions: vs no-drug control
[10] = tested on: P. falciparum ring-stage parasites; experiment: Piperaquine survival assay, summary in text; assay type: cell-based, Plasmodium falciparum

CCN(CC)CCCC(C)Nc1ccnc2cc(Cl)ccc12 (stereo not drawn) [CQ, chloroquine]
IC50 [1]: 12.2 ± 0.5 nM
IC50 [2]: 143 ± 21.8 nM
[3H]-CQ CAR (cellular accumulation ratio) ([3]; 5 nM [3H]-CQ): 14.5 ± 3.7
1-min uptake, transport in proteoliposomes (PfCRT Dd2; 100 nM [3H]-drug, 1 min, inwardly-directed pH gradient): 3.33 ± 0.22 nmol/mg
Vmax, transport in proteoliposomes (PfCRT Dd2; initial rates over 3 s, Michaelis-Menten fit): 91.37 ± 2.79 nmol/mg/min
transport activity (in words) (PfCRT Dd2): robust transport activity
[3H]-CQ CAR (cellular accumulation ratio) ([4]; 5 nM [3H]-CQ): 876.7 ± 38.7

Clc1ccc2c(N3CCN(CCCN4CCN(c5ccnc6cc(Cl)ccc56)CC4)CC3)ccnc2c1 [PPQ, piperaquine]
PSA 3.125 nM, percent survival ([5]; 3.125 nM PPQ 48 h): 93.8 ± 3.5%
PSA 6.25 nM, percent survival ([5]; 6.25 nM PPQ 48 h): 87.1 ± 3.5%
PSA 12.5 nM, percent survival ([5]; 12.5 nM PPQ 48 h): 76.7 ± 5.1%
PSA 25 nM, percent survival ([5]; 25 nM PPQ 48 h): 48.3 ± 5.5%
PSA 50 nM, percent survival ([5]; 50 nM PPQ 48 h): 4.9 ± 1.3%
PSA 100 nM, percent survival ([5]; 100 nM PPQ 48 h): 1.6 ± 0.3%
PSA 200 nM, percent survival ([5]; 200 nM PPQ 48 h): 1.4 ± 0.2%
PSA 400 nM, percent survival ([5]; 400 nM PPQ 48 h): 0.66 ± 0.20%
PSA 800 nM, percent survival ([5]; 800 nM PPQ 48 h): 0.56 ± 0.17%
PSA 1600 nM, percent survival ([5]; 1600 nM PPQ 48 h): 0.54 ± 0.20%
PSA 3.125 nM, percent survival ([6]; 3.125 nM PPQ 48 h): 95.7 ± 3.1%
PSA 6.25 nM, percent survival ([6]; 6.25 nM PPQ 48 h): 83.4 ± 4.5%
PSA 12.5 nM, percent survival ([6]; 12.5 nM PPQ 48 h): 62.3 ± 4.1%
PSA 25 nM, percent survival ([6]; 25 nM PPQ 48 h): 44.5 ± 2.4%
PSA 50 nM, percent survival ([6]; 50 nM PPQ 48 h): 8.5 ± 1.2%
PSA 200 nM, percent survival ([6]; 200 nM PPQ 48 h): 8.6 ± 2.4%
PSA 400 nM, percent survival ([6]; 400 nM PPQ 48 h): 12.7 ± 2.5%
PSA 800 nM, percent survival ([6]; 800 nM PPQ 48 h): 13.1 ± 3.9%
PSA 1600 nM, percent survival ([6]; 1600 nM PPQ 48 h): 14.7 ± 4.2%
IC50 [1]: 16.2 ± 1.3 nM
PSA 3.125 nM, percent survival ([7]; 3.125 nM PPQ 48 h): 95.9 ± 2.1%
PSA 6.25 nM, percent survival ([7]; 6.25 nM PPQ 48 h): 83.6 ± 6.1%
PSA 12.5 nM, percent survival ([7]; 12.5 nM PPQ 48 h): 67.7 ± 11.9%
PSA 25 nM, percent survival ([7]; 25 nM PPQ 48 h): 35.3 ± 12.2%
PSA 50 nM, percent survival ([7]; 50 nM PPQ 48 h): 7.6 ± 3.3%
PSA 100 nM, percent survival ([7]; 100 nM PPQ 48 h): 1.7 ± 0.2%
PSA 200 nM, percent survival ([7]; 200 nM PPQ 48 h): 1.1 ± 0.10%
PSA 400 nM, percent survival ([7]; 400 nM PPQ 48 h): 1.1 ± 0.24%
PSA 800 nM, percent survival ([7]; 800 nM PPQ 48 h): 0.89 ± 0.16%
PSA 1600 nM, percent survival ([7]; 1600 nM PPQ 48 h): 0.87 ± 0.10%
IC50 [2]: 18.3 ± 1.9 nM
[3H]-PPQ CAR (cellular accumulation ratio) ([3]; 20 nM [3H]-PPQ): 1943.9 ± 82.2
PSA 3.125 nM, percent survival ([8]; 3.125 nM PPQ 48 h): 96.6 ± 2.4%
PSA 6.25 nM, percent survival ([8]; 6.25 nM PPQ 48 h): 90.7 ± 5.1%
PSA 12.5 nM, percent survival ([8]; 12.5 nM PPQ 48 h): 79.8 ± 5.5%
PSA 25 nM, percent survival ([8]; 25 nM PPQ 48 h): 62.1 ± 9.6%
PSA 50 nM, percent survival ([8]; 50 nM PPQ 48 h): 31.8 ± 9.3%
PSA 100 nM, percent survival ([8]; 100 nM PPQ 48 h): 7.7 ± 2.5%
PSA 200 nM, percent survival ([8]; 200 nM PPQ 48 h): 9.5 ± 1.2%
PSA 400 nM, percent survival ([8]; 400 nM PPQ 48 h): 10.5 ± 1.1%
PSA 800 nM, percent survival ([8]; 800 nM PPQ 48 h): 6.6 ± 0.46%
PSA 1600 nM, percent survival ([8]; 1600 nM PPQ 48 h): 5.9 ± 0.9%
PSA 3.125 nM, percent survival ([9]; 3.125 nM PPQ 48 h): 81.2 ± 19.6%
PSA 6.25 nM, percent survival ([9]; 6.25 nM PPQ 48 h): 12.1 ± 6.8%
PSA 12.5 nM, percent survival ([9]; 12.5 nM PPQ 48 h): 7.2 ± 1.5%
PSA 25 nM, percent survival ([9]; 25 nM PPQ 48 h): 11.0 ± 1.7%
PSA 50 nM, percent survival ([9]; 50 nM PPQ 48 h): 4.9 ± 1.1%
PSA 100 nM, percent survival ([9]; 100 nM PPQ 48 h): 1.3 ± 0.35%
PSA 200 nM, percent survival ([9]; 200 nM PPQ 48 h): 1.2 ± 0.54%
PSA 400 nM, percent survival ([9]; 400 nM PPQ 48 h): 0.61 ± 0.19%
PSA 800 nM, percent survival ([9]; 800 nM PPQ 48 h): 0.62 ± 0.16%
PSA 1600 nM, percent survival ([9]; 1600 nM PPQ 48 h): 0.51 ± 0.17%
transport activity (in words) (PfCRT Dd2): Minimal
survival in PPQ survival assay ([10]; PPQ-S parasites, concentrations of 200 nM or more): ≤ 1%
survival in PPQ survival assay ([10]; standard assay concentration of 200 nM PPQ, 48 h, edited 7G8+F145I and 7G8+C350R lines (Fig. 3l)): 9–10%
[3H]-PPQ CAR (cellular accumulation ratio) ([4]; 20 nM [3H]-PPQ): 2123.8 ± 72.2

— PMC6911266 (Nature, 2019)
